The species named for series [1] is Rattus norvegicus. Nature of the series: Binding affinity at [3H]SB-204269 binding site expressed as pKi. The class given is functional. A digest of the protocol: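 Radioligand binding with [3H]SB-204269, reported as pKi. All determinations run in triplicate.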
For series [2], the system named is Rattus norvegicus. Nature of the series: Anticonvulsant activity by using rat MEST test at 2 mg/kg p.o. 2 hr post-dose. As to conditions: route oral. Format: functional. A digest of the protocol: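 Rat maximal electroshock seizure threshold (MEST) test. Oral dosing at 2 mg/kg, doses as free base; reference anticonvulsant given at 2.5 mg/kg p.o. Seizure threshold read 2 h post-dose as % increase versus vehicle-treated controls. Significance by Litchfield–Wilcoxon analysis.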

Series [3] is described as follows: Oral bioavailability. Format: ADME, organism-based. As to conditions: rat, in vivo. A digest of the protocol: (§1)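 Rat pharmacokinetics after iv and po administration. Oral bioavailability (Fpo) was measured with oral dosing at 2 mg/kg, and blood clearance (CLb) in mL/min/kg.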
A short description of series [4]: Plasma clearance was determined. The class given is ADME, organism-based. As to conditions: rat.
Series [5] in a line: Oral bioavailability at the dose of 2 mg/kg in rat. Format: ADME, organism-based. As to conditions: in vivo. A digest of the protocol: as §1
The species named for series [6] is Rattus norvegicus. Nature of the series: Compound tested for its ability to protect rat from hindlimb tonic seizures following a shock by using ALLFITrd quo. Format: functional. A digest of the protocol: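 Rat supraMES model. Oral doses of 1, 10 and 30 mg/kg. At 4 h post-dose, a single corneal-electrode shock of 180 mA lasting 0.3 s was given. Protection from hindlimb tonic seizures was scored against control, and ED50 was derived by ALLFIT fitting.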

Series [7] can be described thus: Oral bioavailability in rat. The class given is ADME, organism-based. The following applies: in vivo. A digest of the protocol: as §1

The structures appear in SMILES notation.

Consider `COc1ccc(C(=O)Nc2cnc3c(c2)CN(C)CC3(C)C)cc1F`, for which the “Log Ki” value in the series filed under Rattus norvegicus [1] is recorded as -7.3.

For `COc1ccc(C(=O)Nc2cnc3c(c2)CNCC3(C)C)cc1F`, the “Log Ki” value in the series filed under Rattus norvegicus [1] is on record as -7.2.

Turning to `COc1ccc(C(=O)Nc2cnc3c(c2)CN(C)CC3(C)C)cc1C#N`, the Increase in the series on Rattus norvegicus [2] was found to be 110%. For the same compound, the “Log Ki” value in the series filed under Rattus norvegicus [1] is reported as -7.3.

For the compound `COc1ccc(C(=O)Nc2cnc3c(c2)CN(C)CC3(C)C)cc1C(F)(F)F`, the bioavailability in series [3] turned out to be 20%. In the series with Rattus norvegicus [2], this compound showed an Increase of 570%. The “Log Ki” value in the series listed under Rattus norvegicus [1] is -8.8.

Take `COc1ccc(C(=O)Nc2cnc3c(c2)CNCC3(C)C)cc1Cl`: the Increase with Rattus norvegicus [2] came out at 260%. In addition, the “Log Ki” value in the series filed under Rattus norvegicus [1] was -8.1.

`COc1ccc(C(=O)Nc2cnc3c(c2)CN(C)CC3(C)C)cc1Cl` displayed an Increase in the series on Rattus norvegicus [2] of 380%. Besides, in the series filed under Rattus norvegicus [1], the “Log Ki” value was -8.5.

Compound `CC(C)Oc1ccc(C(=O)Nc2cnc3c(c2)CNCC3(C)C)cc1C(F)(F)F` registered an Increase in the series on Rattus norvegicus [2] of 15%. Further, in the series listed under Rattus norvegicus [1], the “Log Ki” value was -8.4.

For `COc1ccc(C(=O)Nc2cnc3c(c2)CNCC3(C)C)cc1C(F)(F)F`, the clearance in series [4] was 30 mL/min/kg. The bioavailability in series [5] is greater than 50%. This compound also returned an ED50 in the series listed under Rattus norvegicus [6] of 3.9 mg/kg. In the series with Rattus norvegicus [2], this compound had an Increase of 260%. The “Log Ki” value in the series filed under Rattus norvegicus [1] is listed as -8.7.

In turn, `CCOc1ccc(C(=O)Nc2cnc3c(c2)CNCC3(C)C)cc1C(F)(F)F` yielded an Increase in the series on Rattus norvegicus [2] of 80%. Also, in the series listed under Rattus norvegicus [1], the “Log Ki” value is -8.6.

`COc1ccc(C(=O)Nc2ccc3c(c2)CN(C)CC3)cc1C(F)(F)F` yielded a bioavailability in series [7] of 2%. In the series filed under Rattus norvegicus [1], the “Log Ki” value was -8.9.

In the case of `CCOc1ccc(C(=O)Nc2cnc3c(c2)CN(C)CC3(C)C)cc1C(F)(F)F`, the Increase in the series on Rattus norvegicus [2] is 310%. Besides, the “Log Ki” value in the series filed under Rattus norvegicus [1] is -8.5.

On to `COc1ccc(C(=O)Nc2cnc3c(c2)CNCC3(C)C)cc1Br`, for which the Increase with Rattus norvegicus [2] turned out to be 260%. Further, the “Log Ki” value in the series listed under Rattus norvegicus [1] was -8.7.

Consider `CN1Cc2cc(NC(=O)c3ccccc3)cnc2C(C)(C)C1`, for which the Increase with Rattus norvegicus [2] turned out to be 3%. Further, the “Log Ki” value in the series listed under Rattus norvegicus [1] is given as -6.2.

The compound `COc1ccc(C(=O)Nc2cnc3c(c2)CN(C)CC3(C)C)cc1Br` had an Increase in the series on Rattus norvegicus [2] of 210%. Besides, the “Log Ki” value in the series listed under Rattus norvegicus [1] is recorded as -8.6.

As for `CC(=O)c1ccc2c(c1)[C@H](NC(=O)c1ccc(F)cc1)[C@@H](O)C(C)(C)O2` [CARABERSAT], the ED50 in the series filed under Rattus norvegicus [6] is 6.3 mg/kg. Besides, in the series on Rattus norvegicus [2], the Increase was 120%.

The bioavailability is dose-corrected exposure relative to a reference, in per cent. One may read the clearance as the rate of elimination divided by the concentration. What is called ED50 is the midpoint of the dose-response relation. Lower therefore signals greater potency.

For the origin of these results see ChEMBL document CHEMBL1136371, “The design of 8,8-dimethyl[1,6]naphthyridines as potential anticonvulsant agents” (Bioorg Med Chem Lett, 2003).
